{"source": "ChEMBL document CHEMBL3745688", "about": "“Discovery of novel hybrids of diaryl-1,2,4-triazoles and caffeic acid as dual inhibitors of cyclooxygenase-2 and 5-lipoxygenase for cancer therapy” (Eur J Med Chem, 2016)", "data": [{"target": "T1, Prostaglandin G/H synthase 2 (Rattus norvegicus, UniProt P35355)", "T1 sequence (P35355 whole entry)": "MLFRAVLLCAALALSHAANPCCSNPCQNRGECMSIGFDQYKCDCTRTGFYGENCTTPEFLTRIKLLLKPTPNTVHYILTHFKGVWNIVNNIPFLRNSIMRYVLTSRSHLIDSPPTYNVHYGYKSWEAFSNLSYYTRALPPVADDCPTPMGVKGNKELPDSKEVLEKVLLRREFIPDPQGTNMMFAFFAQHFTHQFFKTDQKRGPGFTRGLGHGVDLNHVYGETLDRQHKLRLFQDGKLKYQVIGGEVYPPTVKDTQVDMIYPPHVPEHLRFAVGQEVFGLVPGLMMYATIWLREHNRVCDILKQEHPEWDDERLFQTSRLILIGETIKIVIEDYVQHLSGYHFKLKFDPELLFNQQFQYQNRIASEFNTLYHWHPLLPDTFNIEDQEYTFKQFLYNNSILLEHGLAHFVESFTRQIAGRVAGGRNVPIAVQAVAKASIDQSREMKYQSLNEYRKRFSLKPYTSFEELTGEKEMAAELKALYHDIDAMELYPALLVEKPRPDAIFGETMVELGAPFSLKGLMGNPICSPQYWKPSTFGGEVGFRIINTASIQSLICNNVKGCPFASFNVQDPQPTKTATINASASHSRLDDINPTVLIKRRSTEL", "assay": "Inhibition of COX2 in rat abdominal macrophages assessed as PGE2 production pretreated for 30 mins followed by addition of 10 uM arachidonic acid as substrate for 20 mins by EIA", "settings": "not given", "units": {"IC50": "nM"}, "values": [{"compound": "COc1cc(/C=C/C(=O)OCCSc2nc(-c3ccc(S(C)(=O)=O)cc3)n(-c3ccccc3)n2)ccc1OC(C)=O", "IC50": 620}, {"compound": "CC(=O)Oc1ccc(/C=C/C(=O)OCCSc2nc(-c3ccc(S(C)(=O)=O)cc3)n(-c3ccccc3)n2)cc1OC(C)=O", "IC50": 920}, {"compound": "CC(=O)Oc1ccc(/C=C/C(=O)NCCSc2nc(-c3ccc(S(C)(=O)=O)cc3)n(-c3ccc(F)cc3)n2)cc1OC(C)=O", "IC50": 160}, {"compound": "CC(=O)Oc1ccc(/C=C/C(=O)OCCSc2nc(-c3ccc(S(N)(=O)=O)cc3)n(-c3ccc(F)cc3)n2)cc1OC(C)=O", "IC50": 390}, {"compound": "CC(=O)Oc1ccc(/C=C/C(=O)OCCCSc2nc(-c3ccc(S(N)(=O)=O)cc3)n(-c3ccc(F)cc3)n2)cc1OC(C)=O", "IC50": 360}, {"compound": "NS(=O)(=O)c1ccc(-c2nc(SCCOC(=O)/C=C/c3ccc(O)c(O)c3)nn2-c2ccccc2)cc1", "IC50": 620}]}, {"tested_on": "not listed separately", "assay": "Antiproliferative activity against mouse B16F10 cells after 72 hrs by MTT assay", "assay_type": "functional, cell-based", "settings": "B16-F10, 72 h", "in_short": "(§1)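 Cells seeded at 5×10^4/well, grown 24 h at 37 °C in 5% CO₂, then exposed to compounds dissolved in DMSO at a range of concentrations for 72 h. MTT (5 mg/mL in PBS) added for 4 h, then OD read at 570 nm. IC50 taken from dose-response curves, mean ± S.D. of three independent experiments.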", "units": {"IC50": "µM"}, "values": [{"compound": "CC(=O)Oc1ccc(/C=C/C(=O)NCCSc2nc(-c3ccc(S(C)(=O)=O)cc3)n(-c3ccc(F)cc3)n2)cc1OC(C)=O", "IC50": 14.6}, {"compound": "CC(=O)Oc1ccc(/C=C/C(=O)OCCSc2nc(-c3ccc(S(N)(=O)=O)cc3)n(-c3ccc(F)cc3)n2)cc1OC(C)=O", "IC50": 11}, {"compound": "CC(=O)Oc1ccc(/C=C/C(=O)OCCCSc2nc(-c3ccc(S(N)(=O)=O)cc3)n(-c3ccc(F)cc3)n2)cc1OC(C)=O", "IC50": 10.9}, {"compound": "NS(=O)(=O)c1ccc(-c2nc(SCCOC(=O)/C=C/c3ccc(O)c(O)c3)nn2-c2ccccc2)cc1", "IC50": 15}]}, {"target": "T2, Polyunsaturated fatty acid 5-lipoxygenase (Rattus norvegicus, UniProt P12527)", "T2 sequence (P12527 whole entry)": "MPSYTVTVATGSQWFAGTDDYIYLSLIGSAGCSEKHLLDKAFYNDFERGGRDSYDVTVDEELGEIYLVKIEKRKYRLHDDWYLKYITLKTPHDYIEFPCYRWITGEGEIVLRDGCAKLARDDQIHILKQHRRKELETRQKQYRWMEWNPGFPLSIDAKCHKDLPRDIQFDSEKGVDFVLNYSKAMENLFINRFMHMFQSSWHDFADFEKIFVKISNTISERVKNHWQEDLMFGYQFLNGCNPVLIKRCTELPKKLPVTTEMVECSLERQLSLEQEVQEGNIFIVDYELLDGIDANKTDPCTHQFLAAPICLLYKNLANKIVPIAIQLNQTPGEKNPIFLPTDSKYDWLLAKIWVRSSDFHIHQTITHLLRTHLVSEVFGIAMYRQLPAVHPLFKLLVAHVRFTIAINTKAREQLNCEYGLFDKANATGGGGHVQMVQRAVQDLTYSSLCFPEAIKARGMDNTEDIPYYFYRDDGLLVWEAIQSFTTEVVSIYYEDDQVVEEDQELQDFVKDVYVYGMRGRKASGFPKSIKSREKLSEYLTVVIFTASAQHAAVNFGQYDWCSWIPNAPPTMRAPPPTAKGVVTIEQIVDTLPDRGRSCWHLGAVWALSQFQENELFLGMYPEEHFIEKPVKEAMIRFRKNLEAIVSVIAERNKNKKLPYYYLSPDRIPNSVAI", "assay": "Inhibition of 5-LOX in Sprague-Dawley rat leukocytes assessed as A23187 stimulated LTB4 production pretreated for 30 mins followed by addition of A23187 for 30 mins by EIA", "assay_type": "cell-based", "settings": "not given", "in_short": "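Rat peritoneal leukocytes collected from Sprague-Dawley rats primed i.p. with 0.2% glycogen (20 mL/kg). Cells in Hanks solution plated at 1.0×10^6/well and held 10 min at 37 °C. Pretreated 30 min with L-cysteine (10 mM), indomethacin (1 mg/L) and compound or DMSO. A23187 added for 30 min. LTB4 in the clarified supernatant measured by EIA; % inhibition from OD; IC50 by Bliss method.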", "units": {"IC50": "nM"}, "values": [{"compound": "COc1cc(/C=C/C(=O)OCCSc2nc(-c3ccc(S(C)(=O)=O)cc3)n(-c3ccccc3)n2)ccc1OC(C)=O", "IC50": 960}, {"compound": "CC(=O)Oc1ccc(/C=C/C(=O)OCCSc2nc(-c3ccc(S(C)(=O)=O)cc3)n(-c3ccccc3)n2)cc1OC(C)=O", "IC50": 1210}, {"compound": "CC(=O)Oc1ccc(/C=C/C(=O)NCCSc2nc(-c3ccc(S(C)(=O)=O)cc3)n(-c3ccc(F)cc3)n2)cc1OC(C)=O", "IC50": 950}, {"compound": "CC(=O)Oc1ccc(/C=C/C(=O)OCCSc2nc(-c3ccc(S(N)(=O)=O)cc3)n(-c3ccc(F)cc3)n2)cc1OC(C)=O", "IC50": 1060}, {"compound": "CC(=O)Oc1ccc(/C=C/C(=O)OCCCSc2nc(-c3ccc(S(N)(=O)=O)cc3)n(-c3ccc(F)cc3)n2)cc1OC(C)=O", "IC50": 1030}, {"compound": "NS(=O)(=O)c1ccc(-c2nc(SCCOC(=O)/C=C/c3ccc(O)c(O)c3)nn2-c2ccccc2)cc1", "IC50": 800}]}, {"tested_on": "A549", "assay": "Antiproliferative activity against human A549 cells after 72 hrs by MTT assay", "assay_type": "functional, cell-based", "settings": "A549, 72 h", "in_short": "as §1", "units": {"IC50": "µM"}, "values": [{"compound": "CC(=O)Oc1ccc(/C=C/C(=O)NCCSc2nc(-c3ccc(S(C)(=O)=O)cc3)n(-c3ccc(F)cc3)n2)cc1OC(C)=O", "IC50": 17}, {"compound": "CC(=O)Oc1ccc(/C=C/C(=O)OCCSc2nc(-c3ccc(S(N)(=O)=O)cc3)n(-c3ccc(F)cc3)n2)cc1OC(C)=O", "IC50": 12}, {"compound": "CC(=O)Oc1ccc(/C=C/C(=O)OCCCSc2nc(-c3ccc(S(N)(=O)=O)cc3)n(-c3ccc(F)cc3)n2)cc1OC(C)=O", "IC50": 9.92}, {"compound": "NS(=O)(=O)c1ccc(-c2nc(SCCOC(=O)/C=C/c3ccc(O)c(O)c3)nn2-c2ccccc2)cc1", "IC50": 14.1}]}, {"tested_on": "not listed separately", "assay": "Antiproliferative activity against human PC3 cells after 72 hrs by MTT assay", "assay_type": "functional, cell-based", "settings": "PC-3, 72 h", "in_short": "as §1", "units": {"IC50": "µM"}, "values": [{"compound": "CC(=O)Oc1ccc(/C=C/C(=O)NCCSc2nc(-c3ccc(S(C)(=O)=O)cc3)n(-c3ccc(F)cc3)n2)cc1OC(C)=O", "IC50": 18}, {"compound": "CC(=O)Oc1ccc(/C=C/C(=O)OCCSc2nc(-c3ccc(S(N)(=O)=O)cc3)n(-c3ccc(F)cc3)n2)cc1OC(C)=O", "IC50": 9.84}, {"compound": "CC(=O)Oc1ccc(/C=C/C(=O)OCCCSc2nc(-c3ccc(S(N)(=O)=O)cc3)n(-c3ccc(F)cc3)n2)cc1OC(C)=O", "IC50": 10.5}, {"compound": "NS(=O)(=O)c1ccc(-c2nc(SCCOC(=O)/C=C/c3ccc(O)c(O)c3)nn2-c2ccccc2)cc1", "IC50": 15}]}, {"tested_on": "not listed separately", "assay": "Antiproliferative activity against human Caco2 cells after 72 hrs by MTT assay", "assay_type": "functional, cell-based", "settings": "Caco-2, 72 h", "in_short": "as §1", "units": {"IC50": "µM"}, "values": [{"compound": "CC(=O)Oc1ccc(/C=C/C(=O)NCCSc2nc(-c3ccc(S(C)(=O)=O)cc3)n(-c3ccc(F)cc3)n2)cc1OC(C)=O", "IC50": 15.1}, {"compound": "CC(=O)Oc1ccc(/C=C/C(=O)OCCSc2nc(-c3ccc(S(N)(=O)=O)cc3)n(-c3ccc(F)cc3)n2)cc1OC(C)=O", "IC50": 11}, {"compound": "CC(=O)Oc1ccc(/C=C/C(=O)OCCCSc2nc(-c3ccc(S(N)(=O)=O)cc3)n(-c3ccc(F)cc3)n2)cc1OC(C)=O", "IC50": 11.5}, {"compound": "NS(=O)(=O)c1ccc(-c2nc(SCCOC(=O)/C=C/c3ccc(O)c(O)c3)nn2-c2ccccc2)cc1", "IC50": 15}]}]}
